The source made the active and inactive calls. A value given as a limit tells only on which side of the number the result lay.

This note sets out measurements from ChEMBL document CHEMBL1152917, “Benzothiophene piperazine and piperidine urea inhibitors of fatty acid amide hydrolase (FAAH)” (2009).

Test [1] addresses T1, Fatty-acid amide hydrolase 1 (Homo sapiens) (UniProt O00519).
T1 sequence (whole entry): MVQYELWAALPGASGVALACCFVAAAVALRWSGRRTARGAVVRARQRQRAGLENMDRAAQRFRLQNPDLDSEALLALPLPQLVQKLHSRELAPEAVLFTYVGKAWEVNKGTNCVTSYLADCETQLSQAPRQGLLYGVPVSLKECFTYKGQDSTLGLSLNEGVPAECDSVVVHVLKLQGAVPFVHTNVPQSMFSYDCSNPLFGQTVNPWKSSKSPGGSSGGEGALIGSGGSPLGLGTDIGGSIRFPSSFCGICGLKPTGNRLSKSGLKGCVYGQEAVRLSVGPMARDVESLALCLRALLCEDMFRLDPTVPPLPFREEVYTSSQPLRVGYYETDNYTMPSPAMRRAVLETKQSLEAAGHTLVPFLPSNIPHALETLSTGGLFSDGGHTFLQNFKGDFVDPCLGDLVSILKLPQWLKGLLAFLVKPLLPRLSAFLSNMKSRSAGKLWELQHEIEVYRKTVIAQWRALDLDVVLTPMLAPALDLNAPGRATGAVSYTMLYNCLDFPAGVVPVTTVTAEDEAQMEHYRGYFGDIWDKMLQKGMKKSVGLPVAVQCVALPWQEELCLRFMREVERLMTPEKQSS
In words: Ratio of Kinact to Ki for histidine6-tagged human FAAH. In outline: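 Human FAAH construct: aa 32–579, N-terminal transmembrane-deleted, N-terminal His6 tag, expressed in E. coli and purified to >95% by SDS–PAGE. Potency measured as kinact/Ki in a GDH-coupled FAAH assay in 384-well format. kobs was plotted against [I]; kinact/Ki came from the slope kinact/[Ki(1+[S]/Km)].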

For test [2], the target named is T2, Fatty-acid amide hydrolase 1 (Rattus norvegicus) (UniProt P97612).
T2 sequence (whole entry): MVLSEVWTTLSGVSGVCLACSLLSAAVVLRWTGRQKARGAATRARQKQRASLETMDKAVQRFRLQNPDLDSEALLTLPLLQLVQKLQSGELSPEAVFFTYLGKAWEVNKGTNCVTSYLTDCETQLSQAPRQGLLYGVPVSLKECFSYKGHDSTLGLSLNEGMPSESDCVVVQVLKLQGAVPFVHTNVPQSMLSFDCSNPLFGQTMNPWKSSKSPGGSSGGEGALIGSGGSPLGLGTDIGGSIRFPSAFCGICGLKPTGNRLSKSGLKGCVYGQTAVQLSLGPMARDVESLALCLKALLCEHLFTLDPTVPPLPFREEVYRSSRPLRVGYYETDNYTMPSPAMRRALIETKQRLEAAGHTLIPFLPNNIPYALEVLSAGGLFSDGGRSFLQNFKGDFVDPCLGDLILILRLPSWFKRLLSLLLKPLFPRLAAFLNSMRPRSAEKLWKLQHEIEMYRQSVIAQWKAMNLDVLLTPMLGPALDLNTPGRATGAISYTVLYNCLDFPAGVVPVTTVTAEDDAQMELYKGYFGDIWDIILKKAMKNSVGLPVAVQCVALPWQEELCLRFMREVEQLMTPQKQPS
Description: Ratio of Kinact to Ki for histidine6-tagged rat FAAH. Summed up:
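Rat FAAH construct: aa 30–579, N-terminal transmembrane-deleted, N-terminal His6 tag, E. coli-expressed and purified to >95% purity. Activity read by a GDH-coupled enzyme assay in 384-well plates. Second-order kinact/Ki was derived from the linear slope of kobs versus [I], correcting with (1+[S]/Km).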

Test [3] concerns the target T3, Fatty-acid amide hydrolase 1 (Mus musculus) (UniProt O08914).
T3 sequence (whole entry): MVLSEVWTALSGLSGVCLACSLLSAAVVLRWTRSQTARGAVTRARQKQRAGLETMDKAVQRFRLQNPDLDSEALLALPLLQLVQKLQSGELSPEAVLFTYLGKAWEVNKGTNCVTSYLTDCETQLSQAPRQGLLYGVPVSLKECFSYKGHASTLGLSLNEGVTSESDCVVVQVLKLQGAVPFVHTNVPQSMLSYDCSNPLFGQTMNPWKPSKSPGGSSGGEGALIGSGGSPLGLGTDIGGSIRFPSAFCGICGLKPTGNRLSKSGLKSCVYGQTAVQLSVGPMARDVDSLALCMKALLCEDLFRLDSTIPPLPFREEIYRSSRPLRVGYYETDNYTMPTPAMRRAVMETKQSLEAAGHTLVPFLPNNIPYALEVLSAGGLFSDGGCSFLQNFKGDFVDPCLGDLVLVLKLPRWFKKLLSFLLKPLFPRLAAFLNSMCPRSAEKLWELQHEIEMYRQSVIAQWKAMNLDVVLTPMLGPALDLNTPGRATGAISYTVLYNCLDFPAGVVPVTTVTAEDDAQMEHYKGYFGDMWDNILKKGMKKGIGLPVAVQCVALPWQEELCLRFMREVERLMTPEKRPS
Description: Inhibition of histidine6-tagged FAAH from mouse liver proteomes at 10 to 100 uM. Summed up: (§1)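 Competitive activity-based protein profiling with FP probe labeling of serine hydrolases. Proteomes used: soluble mouse liver, mouse kidney, human liver and human heart, plus human brain membrane. Compounds tested at 100 μM, reference at 10 and 100 μM. Inhibited bands were read by gel; FAAH and off-target labeling were judged by band loss.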

Test [4] concerns the target T3, Fatty-acid amide hydrolase 1 (Mus musculus). In words: Inhibition of histidine6-tagged FAAH from mouse kidney proteomes at 10 to 100 uM. The class given is tissue-based. Summed up:
as §1

Test [5] addresses T1, Fatty-acid amide hydrolase 1 (Homo sapiens). Description: Inhibition of histidine6-tagged FAAH from human liver proteomes at 10 to 100 uM. Summed up: as §1
Test [6] shares this target. In words: Inhibition of histidine6-tagged FAAH from human heart proteomes at 10 to 100 uM. In outline: as §1
The target is the same in test [7]. In words: Inhibition of histidine6-tagged FAAH from human brain proteomes at 10 to 100 uM. Summed up: as §1
The test system of test [8] is Rattus norvegicus. Description: Antihyperalgesic activity in complete Freund's adjuvant-induced rat inflammatory pain model assessed as reduction in mechanical allodynia after 4 hrs postdosing. The class given is functional. In outline: (§2)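 Rat CFA inflammatory pain model: complete Freund's adjuvant injected subcutaneously into hind paw plantar surface; testing at day 5 post-injection. Compound given ip at 3, 10 and 30 mg/kg; naproxen 10 mg/kg ip as reference. Mechanical paw weight threshold measured 4 h after dosing, compared with vehicle group; n = 8 rats/group.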

Test [9] concerns Rattus norvegicus. In words: Antihyperalgesic activity in complete Freund's adjuvant-induced rat inflammatory pain model assessed as reduction in mechanical allodynia at 10 mg/kg, ip. Type of test: functional, organism-based. Also on record: dose 10 mg/kg. In outline: as §2

Consider `Cc1ccc(NC(=O)N2CCN(Cc3sc4ccccc4c3C)CC2)cn1`, for which the figures for the Ratio in [1] and in test [2] were 44 M⁻¹ s⁻¹ and 390 M⁻¹ s⁻¹, respectively. Besides, the inhibition entry in test [3], in test [4], in test [5], in [6] and in test [7] was “Active” each time.
As to `Cc1c(CC2CCN(C(=O)Nc3cccnc3)CC2)sc2ccc(F)cc12`, the Ratio in test [1] is 4470 M⁻¹ s⁻¹; in test [2], 729 M⁻¹ s⁻¹. The inhibition entry in test [3], in test [4], in test [5], in [6] and in test [7] was “Active” in each case.
For the compound `NC(=O)c1cccc(-c2cccc(OC(=O)NC3CCCCC3)c2)c1`, the inhibition entry in [3], in test [4], in test [5], in [6] and in test [7] was “Active” in each case.
For the compound `COc1ccc(NC(=O)N2CCN(Cc3sc4ccccc4c3C)CC2)cn1`, the Ratio in test [1] is under 10 M⁻¹ s⁻¹; in test [2], 1060 M⁻¹ s⁻¹. Further, the inhibition entry in test [3], in test [4], in [5], in test [6] and in test [7] was “Active” throughout. Moreover, the Activity entry in the test on Rattus norvegicus [8] was “Dose-dependent effect”. Further, the minimal effective dose in the test on Rattus norvegicus [8] (read-out: MED) is 10 mg/kg. In the test on Rattus norvegicus [9], the result was Active.
